Results from ChEMBL document CHEMBL1132557, “Novel, potent, semisynthetic antimalarial carba analogues of the first-generation 1,2,4-trioxane artemether” (J Med Chem, 1999).

How the values were obtained:
Mus musculus = experiment: Compound was tested in vivo for antimalarial activity against Plasmodium berghei in the mice (Mus musculus) model.; type: functional
In short: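 Male random Swiss albino mice, 18-22 g, infected ip with 10^7 P. berghei NS-strain parasitized erythrocytes; ip dosing once daily for four consecutive days starting on infection day; vehicle methanol/PBS/DMSO (2:5:3). Parasitemia read the day after last dose; ED50 (50% suppression vs vehicle-only controls) taken from log dose vs parasitemia plot.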

Plasmodium falciparum [1] = experiment: In vitro antimalarial activity against chloroquine-sensitive Plasmodium falciparum HB3; type: functional, organism-based
In short: (§1)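 P. falciparum kept in human erythrocytes in RPMI 1640 with 25 mM HEPES, 32 mM NaHCO3, 10% human serum, under 3% O2/4% CO2/93% N2. 48-h assay at 2% parasitemia, 0.5% hematocrit; DMSO stocks diluted in medium; triplicates. [3H]hypoxanthine (0.5 μCi) added at 24 h, harvested 24 h later; IC50 by probit interpolation of log dose-response.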

Plasmodium falciparum [2] = experiment: In vitro antimalarial activity against chloroquine-resistant Plasmodium falciparum K1
Plasmodium falciparum [3] = experiment: In vitro antimalarial activity against chloroquine-sensitive Plasmodium falciparum K1; type: functional, organism-based; in short: as §1

C[C@H]1[C@@H](CCO)O[C@@H]2OC3(C)CC[C@H]4[C@H](C)CC[C@@H]1[C@@]24OO3 (single isomer, unassigned)
ED50 (Mus musculus): 7.81 mg/kg | IC50 (Plasmodium falciparum [1]): 3.51 nM | IC50 (Plasmodium falciparum [2]): 6.67 nM

C[C@H]1[C@@H](CCOC(=O)c2ccc(C(F)(F)F)cc2)O[C@@H]2OC3(C)CC[C@H]4[C@H](C)CC[C@@H]1[C@@]24OO3 (single isomer, unassigned)
IC50 (Plasmodium falciparum [1]): 0.59 nM | IC50 (Plasmodium falciparum [2]): 14.2 nM

C[C@H]1[C@@H](CCOC(=O)c2ccc(F)cc2)O[C@@H]2OC3(C)CC[C@H]4[C@H](C)CC[C@@H]1[C@@]24OO3 (single isomer, unassigned)
IC50 (Plasmodium falciparum [1]): 0.69 nM | IC50 (Plasmodium falciparum [2]): 1.92 nM

CO[C@H]1O[C@@H]2O[C@@]3(C)CC[C@H]4[C@H](C)CC[C@@H]([C@H]1C)[C@@]24OO3 [ARTEMETHER]
ED50 (Mus musculus): 3.15 mg/kg

C[C@H]1[C@@H](CCOC(=O)c2cccc(C(F)(F)F)c2)O[C@@H]2OC3(C)CC[C@H]4[C@H](C)CC[C@@H]1[C@@]24OO3 (single isomer, unassigned)
IC50 (Plasmodium falciparum [1]): 0.64 nM | IC50 (Plasmodium falciparum [2]): 4.7 nM

C[C@H]1[C@@H](CCOCc2ccccc2C(F)(F)F)O[C@@H]2OC3(C)CC[C@H]4[C@H](C)CC[C@@H]1[C@@]24OO3 (single isomer, unassigned)
IC50 (Plasmodium falciparum [1]): 1.64 nM | IC50 (Plasmodium falciparum [2]): 3.6 nM

C[C@H]1[C@@H](CCOCc2ccc(F)cc2)O[C@@H]2OC3(C)CC[C@H]4[C@H](C)CC[C@@H]1[C@@]24OO3 (single isomer, unassigned)
IC50 (Plasmodium falciparum [1]): 0.73 nM | IC50 (Plasmodium falciparum [2]): 6.08 nM

C[C@@H]1CC[C@H]2[C@@H](C)C(=O)O[C@@H]3O[C@@]4(C)CC[C@@H]1[C@]32OO4 [ARTEMISININ]
IC50 (Plasmodium falciparum [1]): 3.04 nM | IC50 (Plasmodium falciparum [2]): 3.6 nM

C[C@H]1[C@@H](CCOCc2ccc(C(F)(F)F)cc2)O[C@@H]2OC3(C)CC[C@H]4[C@H](C)CC[C@@H]1[C@@]24OO3 (single isomer, unassigned)
IC50 (Plasmodium falciparum [3]): 3.75 nM | IC50 (Plasmodium falciparum [1]): 4.24 nM

C[C@H]1[C@@H](CCOC(=O)c2cccc(F)c2)O[C@@H]2OC3(C)CC[C@H]4[C@H](C)CC[C@@H]1[C@@]24OO3 (single isomer, unassigned)
ED50 (Mus musculus): 6.99 mg/kg | IC50 (Plasmodium falciparum [1]): 0.35 nM | IC50 (Plasmodium falciparum [2]): 3.78 nM

C[C@H]1[C@@H](CCOC(=O)c2ccccc2F)O[C@@H]2OC3(C)CC[C@H]4[C@H](C)CC[C@@H]1[C@@]24OO3 (single isomer, unassigned)
IC50 (Plasmodium falciparum [1]): 0.53 nM | IC50 (Plasmodium falciparum [2]): 1.12 nM

C[C@H]1[C@@H](CCOCc2cccc(F)c2)O[C@@H]2OC3(C)CC[C@H]4[C@H](C)CC[C@@H]1[C@@]24OO3 (single isomer, unassigned)
IC50 (Plasmodium falciparum [1]): 0.32 nM | IC50 (Plasmodium falciparum [2]): 6.43 nM

C[C@H]1[C@@H](O)O[C@@H]2O[C@@]3(C)CC[C@H]4[C@H](C)CC[C@@H]1[C@@]24OO3 [ARTENIMOL]
ED50 (Mus musculus): 1.15 mg/kg | IC50 (Plasmodium falciparum [1]): 1.04 nM | IC50 (Plasmodium falciparum [2]): 2.2 nM
